ChEMBL document CHEMBL1141861, “Synthesis and in vitro anti-hepatitis B and C virus activities of ring-expanded ('fat') nucleobase analogues containing the imidazo[4,5-e][1,3]diazepine-4,8-dione ring system” (Bioorg Med Chem Lett, 2005)

Test system: Hepatitis B virus
Experiment: Inhibition of synthesis of extracellular virion DNA release in cultured human hepatoblastoma 2.2.15 cells
Type: functional, organism-based
Conditions: HepG2 2.2.15
Procedure, shortened: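 Confluent 2.2.15 cells were dosed daily for nine days. Culture medium was collected daily, and extracellular virion HBV DNA was assayed on days 0, 3, 6 and 9 by blot hybridization using ³²P-labelled HBV-specific probes. EC50 and EC90 (50%/90% inhibition) came from linear regression on all treated cultures, with SD taken from the regression standard error.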

Question: For `CCCCCCCCNc1nc(=O)c2c(nc(Br)n2Cc2ccccc2)c(=O)[nH]1`, which EC50 is on record?
Answer: 1.7 µM

Question: What about the EC90 of the same molecule?
Answer: 6.9 µM

Question: `Nc1ccn([C@@H]2CS[C@H](CO)O2)c(=O)n1` [LAMIVUDINE] was tested. Which EC90 did it give?
Answer: 0.151 µM

Test system: Huh-7
Experiment: Cytotoxicity against Huh7ET cell line containg HCV replicon at 10 uM assessed by measuring the beta-actin RNA level relative to control
Type: functional, Homo sapiens
Conditions: not given
Procedure, shortened: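 Huh7 ET HCV replicon (luciferase reporter) cells treated at 10 µM in the same primary screen. Cellular β-actin RNA level is used to compute cytotoxicity, expressed as % of control.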

Question: Which Activity does the source give for `CCCCCCCCCCCCNc1nc(=O)c2c(nc(Br)n2Cc2ccc(OC)cc2)c(=O)[nH]1` here?
Answer: 47%

Question: How did the Activity turn out when `CCNc1nc(=O)c2c(nc(Br)n2Cc2ccc(OC)cc2)c(=O)[nH]1` was run?
Answer: 65%

Question: With `CCCCCCCCNc1nc(=O)c2c(nc(Br)n2COCc2ccccc2)c(=O)[nH]1` as the molecule, how does the Activity read?
Answer: 61%

Question: `CNc1nc(=O)c2c(nc(Br)n2Cc2ccc(OC)cc2)c(=O)[nH]1` was tested. Which Activity did it give?
Answer: 48%

Question: Which Activity does the source give for `CCCCCCCCCCCCCCCCNc1nc(=O)c2c(nc(Br)n2Cc2ccc(OC)cc2)c(=O)[nH]1` here?
Answer: 3%

Question: For `CCCCCCCCNc1nc(=O)c2c(nc(Br)n2Cc2ccc(OC)cc2)c(=O)[nH]1`, which Activity is on record?
Answer: 69%

Question: Which Activity does the source give for `CCCCCCCCCCNc1nc(=O)c2c(nc(Br)n2Cc2ccc(OC)cc2)c(=O)[nH]1` here?
Answer: 32%

Question: `CCCCCCCCNc1nc(=O)c2c(nc(Br)n2Cc2ccccc2)c(=O)[nH]1` was tested. Which Activity did it give?
Answer: 83%

Question: With `COc1ccc(Cn2c(Br)nc3c(=O)nc(N)[nH]c(=O)c32)cc1` as the molecule, how does the Activity read?
Answer: 89%

Question: With `CCCCCCCCCCCCCCNc1nc(=O)c2c(nc(Br)n2Cc2ccc(OC)cc2)c(=O)[nH]1` as the molecule, how does the Activity read?
Answer: 34%

Question: How did the Activity turn out when `COc1ccc(Cn2c(Br)nc3c(=O)nc(NCc4ccccc4)[nH]c(=O)c32)cc1` was run?
Answer: 69%

Question: For `NC(=O)c1ncn([C@@H]2O[C@H](CO)[C@@H](O)[C@H]2O)n1` [RIBAVIRIN], which Activity is on record?
Answer: 12%

Test system: Huh-7
Experiment: Selectivity index (toxicity/antiviral activity)
Type: functional
Conditions: not given
Procedure, shortened: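 Huh7 ET HCV luciferase replicon cells, single 10 µM primary screen. Index is the ratio of β-actin RNA level (% control) to replicon-derived luciferase activity (% control).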

Question: Which Selectivity index does the source give for `CCCCCCCCCCCCNc1nc(=O)c2c(nc(Br)n2Cc2ccc(OC)cc2)c(=O)[nH]1` here?
Answer: 1

Question: Which Selectivity index does the source give for `CCNc1nc(=O)c2c(nc(Br)n2Cc2ccc(OC)cc2)c(=O)[nH]1` here?
Answer: 1.912

Question: How did the Selectivity index turn out when `CCCCCCCCNc1nc(=O)c2c(nc(Br)n2COCc2ccccc2)c(=O)[nH]1` was run?
Answer: 2.1

Question: `CNc1nc(=O)c2c(nc(Br)n2Cc2ccc(OC)cc2)c(=O)[nH]1` was tested. Which Selectivity index did it give?
Answer: 1.453

Question: For `CCCCCCCCCCCCCCCCNc1nc(=O)c2c(nc(Br)n2Cc2ccc(OC)cc2)c(=O)[nH]1`, which Selectivity index is on record?
Answer: 0.043

Question: `CCCCCCCCNc1nc(=O)c2c(nc(Br)n2Cc2ccc(OC)cc2)c(=O)[nH]1` was tested. Which Selectivity index did it give?
Answer: 2.155

Question: For `CCCCCCCCCCNc1nc(=O)c2c(nc(Br)n2Cc2ccc(OC)cc2)c(=O)[nH]1`, which Selectivity index is on record?
Answer: 0.604

Question: For `CCCCCCCCNc1nc(=O)c2c(nc(Br)n2Cc2ccccc2)c(=O)[nH]1`, which Selectivity index is on record?
Answer: 1.06

Question: `COc1ccc(Cn2c(Br)nc3c(=O)nc(N)[nH]c(=O)c32)cc1` was tested. Which Selectivity index did it give?
Answer: 1.435

Question: `CCCCCCCCCCCCCCNc1nc(=O)c2c(nc(Br)n2Cc2ccc(OC)cc2)c(=O)[nH]1` was tested. Which Selectivity index did it give?
Answer: 0.532

Question: `COc1ccc(Cn2c(Br)nc3c(=O)nc(NCc4ccccc4)[nH]c(=O)c32)cc1` was tested. Which Selectivity index did it give?
Answer: 1.255

Question: With `NC(=O)c1ncn([C@@H]2O[C@H](CO)[C@@H](O)[C@H]2O)n1` [RIBAVIRIN] as the molecule, how does the Selectivity index read?
Answer: 0.42

Test system: Hepatitis C virus
Experiment: Antiviral activity against HCV in Huh7 ETcell line at 10 uM assessed by measuring HCV-RNA-derived LUC activity relative to control
Type: functional, Hepacivirus hominis
Conditions: not given
Procedure, shortened: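 Primary single-concentration screen (10 µM) in Huh7 ET cells carrying an HCV RNA replicon with a stable luciferase reporter. Replicon-derived luciferase activity serves as an indirect measure of HCV RNA and is expressed as % of control.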

Question: With `CCCCCCCCCCCCNc1nc(=O)c2c(nc(Br)n2Cc2ccc(OC)cc2)c(=O)[nH]1` as the molecule, how does the Activity read?
Answer: 47%

Question: `CCNc1nc(=O)c2c(nc(Br)n2Cc2ccc(OC)cc2)c(=O)[nH]1` was tested. Which Activity did it give?
Answer: 34%

Question: Which Activity does the source give for `CCCCCCCCNc1nc(=O)c2c(nc(Br)n2COCc2ccccc2)c(=O)[nH]1` here?
Answer: 29%

Question: Which Activity does the source give for `CNc1nc(=O)c2c(nc(Br)n2Cc2ccc(OC)cc2)c(=O)[nH]1` here?
Answer: 33%

Question: `CCCCCCCCCCCCCCCCNc1nc(=O)c2c(nc(Br)n2Cc2ccc(OC)cc2)c(=O)[nH]1` was tested. Which Activity did it give?
Answer: 70%

Question: `CCCCCCCCNc1nc(=O)c2c(nc(Br)n2Cc2ccc(OC)cc2)c(=O)[nH]1` was tested. Which Activity did it give?
Answer: 32%

Question: `CCCCCCCCCCNc1nc(=O)c2c(nc(Br)n2Cc2ccc(OC)cc2)c(=O)[nH]1` was tested. Which Activity did it give?
Answer: 53%

Question: For `CCCCCCCCNc1nc(=O)c2c(nc(Br)n2Cc2ccccc2)c(=O)[nH]1`, which Activity is on record?
Answer: 78%

Question: How did the Activity turn out when `COc1ccc(Cn2c(Br)nc3c(=O)nc(N)[nH]c(=O)c32)cc1` was run?
Answer: 62%

Question: `CCCCCCCCCCCCCCNc1nc(=O)c2c(nc(Br)n2Cc2ccc(OC)cc2)c(=O)[nH]1` was tested. Which Activity did it give?
Answer: 64%

Question: Which Activity does the source give for `COc1ccc(Cn2c(Br)nc3c(=O)nc(NCc4ccccc4)[nH]c(=O)c32)cc1` here?
Answer: 55%

Question: For `NC(=O)c1ncn([C@@H]2O[C@H](CO)[C@@H](O)[C@H]2O)n1` [RIBAVIRIN], which Activity is on record?
Answer: 89%

Test system: HepG2
Experiment: Selectivity index (CC50/EC50) for inhibition of HBV replicative intermediate synthesis in human hepatoblastoma 2.2.15 cells
Type: functional
Conditions: not given
Procedure, shortened: (§1)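 2.2.15 cells were dosed daily for nine days. CC50 is the neutral red uptake concentration causing a twofold reduction versus untreated cultures. EC50 is from blot hybridization of intracellular replicative intermediates or extracellular virion DNA, by linear regression. Index = CC50/EC50.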

Question: Which Selectivity index does the source give for `CCCCCCCCNc1nc(=O)c2c(nc(Br)n2Cc2ccccc2)c(=O)[nH]1` here?
Answer: 34

Question: Which Selectivity index does the source give for `Nc1ccn([C@@H]2CS[C@H](CO)O2)c(=O)n1` [LAMIVUDINE] here?
Answer: 8602

Test system: HepG2
Experiment: Selectivity index (CC50/EC50) for inhibition of HBV virion DNA synthesis in human hepatoblastoma 2.2.15 cells
Type: functional
Conditions: not given
Procedure, shortened: as §1

Question: `CCCCCCCCNc1nc(=O)c2c(nc(Br)n2Cc2ccccc2)c(=O)[nH]1` was tested. Which Selectivity index did it give?
Answer: 168

Question: How did the Selectivity index turn out when `Nc1ccn([C@@H]2CS[C@H](CO)O2)c(=O)n1` [LAMIVUDINE] was run?
Answer: 44979

Test system: HepG2
Experiment: Cytotoxicity against human hepatoblastoma 2.2.15 cells
Type: functional
Conditions: not given
Procedure, shortened: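 Confluent HBV-producing 2.2.15 cells received compound daily for nine days. Cytotoxicity was read by neutral red dye uptake. CC50 is the concentration giving a twofold drop in uptake from the mean of untreated cultures.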

Question: Which CC50 does the source give for `CCCCCCCCNc1nc(=O)c2c(nc(Br)n2Cc2ccccc2)c(=O)[nH]1` here?
Answer: 286 µM

Question: `Nc1ccn([C@@H]2CS[C@H](CO)O2)c(=O)n1` [LAMIVUDINE] was tested. Which CC50 did it give?
Answer: 2160 µM

Test system: Hepatitis B virus
Experiment: Inhibition of synthesis of intracellular HBV DNA replicative intermediates in cultured human hepatoblastoma 2.2.15 cells
Type: functional, organism-based
Conditions: HepG2 2.2.15
Procedure, shortened: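 2.2.15 cells were dosed daily for nine days and lysed 24 h after day 9. Intracellular HBV DNA replicative intermediates were measured by Southern/dot blot hybridization with ³²P-labelled HBV probes. EC50 and EC90 came from linear regression on combined treated-culture data, with SD from the regression standard error.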

Question: For `CCCCCCCCNc1nc(=O)c2c(nc(Br)n2Cc2ccccc2)c(=O)[nH]1`, which EC50 is on record?
Answer: 8.4 µM

Question: What about the EC90 of the same molecule?
Answer: 28 µM

Question: `Nc1ccn([C@@H]2CS[C@H](CO)O2)c(=O)n1` [LAMIVUDINE] was tested. Which EC50 did it give?
Answer: 0.251 µM

Question: And the EC90?
Answer: 0.648 µM
